# Screening results as filed in PubChem BioAssay.
# ABCG2 block: inhibitors of human ABCG2 transporter, ABCB1 counter-screen. IgMXP3 cells, JC-1 efflux, flow cytometry. Q9UNQ0. inhibition, % at 6.6 µM. 0.1% of 190,000 active;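 active = inhibition above 80%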;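 note: 0% = DMSO and 100% = nicardipine control wells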
#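 Test system: IgMXP3 cells (ABCG2) mixed with DDAO far-red-labelled CCRF-Adr cells (ABCB1). Reagent: JC-1 transporter substrate. Compound dosing: single test compound dose, 6.6 µM final. Times: 10 min compound exposure, 25 °C. Detection: flow cytometry of retained JC-1 fluorescence. Read-out basis: efflux inhibition in percent versus controls. Controls: nicardipine and DMSO wells.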
# ABCB1 block: human ABCB1 inhibition, ABCG2 as counter-screen; P08183; 0.067% of 190,000 active; CCRF-Adr cells, JC-1 efflux, flow cytometry; inhibition, % at 6.6 µM; AID 1326; in the data active = inhibition above about 40%;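 note: 0% = vehicle and 100% = reference inhibitor; higher value means more JC-1 retained so stronger ABCB1 efflux block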
# Target sequence (P08183 whole entry, looked up): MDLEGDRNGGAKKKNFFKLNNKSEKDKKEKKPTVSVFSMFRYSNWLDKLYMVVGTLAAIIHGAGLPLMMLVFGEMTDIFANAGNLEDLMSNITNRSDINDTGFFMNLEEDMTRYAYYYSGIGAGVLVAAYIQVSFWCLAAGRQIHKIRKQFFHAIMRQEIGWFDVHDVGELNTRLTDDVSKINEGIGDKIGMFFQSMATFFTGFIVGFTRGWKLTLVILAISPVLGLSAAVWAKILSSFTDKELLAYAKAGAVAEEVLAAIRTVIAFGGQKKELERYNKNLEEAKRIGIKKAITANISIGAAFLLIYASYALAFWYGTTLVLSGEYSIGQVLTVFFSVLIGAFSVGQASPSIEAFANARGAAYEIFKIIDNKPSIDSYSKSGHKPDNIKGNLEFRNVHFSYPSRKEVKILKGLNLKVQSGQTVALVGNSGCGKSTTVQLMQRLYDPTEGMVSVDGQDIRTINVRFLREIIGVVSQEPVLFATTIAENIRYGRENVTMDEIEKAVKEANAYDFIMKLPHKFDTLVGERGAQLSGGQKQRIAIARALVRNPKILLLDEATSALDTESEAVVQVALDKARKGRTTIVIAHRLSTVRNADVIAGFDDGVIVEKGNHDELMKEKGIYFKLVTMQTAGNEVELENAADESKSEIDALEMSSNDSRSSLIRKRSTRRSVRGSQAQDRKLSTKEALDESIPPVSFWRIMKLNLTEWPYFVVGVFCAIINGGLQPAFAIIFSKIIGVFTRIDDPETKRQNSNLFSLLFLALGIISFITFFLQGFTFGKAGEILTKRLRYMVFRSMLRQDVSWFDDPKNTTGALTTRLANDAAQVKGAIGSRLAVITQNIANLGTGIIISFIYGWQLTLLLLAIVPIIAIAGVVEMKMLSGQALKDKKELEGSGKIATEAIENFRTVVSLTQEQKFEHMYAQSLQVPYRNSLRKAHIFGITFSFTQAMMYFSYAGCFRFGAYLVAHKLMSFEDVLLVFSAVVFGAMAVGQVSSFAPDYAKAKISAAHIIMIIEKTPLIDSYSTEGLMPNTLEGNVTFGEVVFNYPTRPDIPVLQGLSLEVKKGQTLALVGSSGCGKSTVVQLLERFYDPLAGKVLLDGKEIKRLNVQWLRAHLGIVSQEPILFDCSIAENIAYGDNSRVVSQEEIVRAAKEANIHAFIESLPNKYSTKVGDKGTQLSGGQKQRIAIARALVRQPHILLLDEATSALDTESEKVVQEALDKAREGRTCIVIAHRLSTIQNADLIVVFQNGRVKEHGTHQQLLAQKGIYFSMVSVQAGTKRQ
# RAM network inh: inhibitors of the yeast RAM network; S. cerevisiae dse1pr::URA3 reporter, 5-FOA growth OD615, 2 d; analog-sensitive cbk1-as2 kinase mutant strain; inhibition, % at 50 µM; 1.8% of 190,000 active; AID 868;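 active = inhibition above a set limit, 3 SD over mean compound inhibition, cut at about 8.4% in these data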;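 note: 0% = DMSO-only wells with no growth and 100% = 10 µM 1-NA-PP1 full growth; inhibition rescues growth on 5-FOA so higher OD means more RAM inhibition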
# Arbovirus inh: arbovirus infection inhibition. arbovirus infection cell-based antiviral screen. inhibition, % at 10 µM. 0.37% of 200,000 active. AID 1251; in the data active = inhibition above about 30%
# Active calls of the source: *. Compounds with a hit are over-represented: about 2.3% of the library has one in this group of screens.
SMILES,ABCG2 block,ABCB1 block,RAM network inh,Arbovirus inh
COc1ccc(C2c3c(-c4ccccc4O)n[nH]c3C(=O)N2CCc2ccc(OC)c(OC)c2)cc1 (stereo not drawn),30,13,11*,-22
Cc1cccc(S(=O)(=O)Nc2nc3ccccc3nc2NCc2ccco2)c1,3,1,7,33*
CS(=O)(=O)N(CC(O)Cn1c2ccccc2c2ccccc21)c1ccccc1 (stereo not drawn),2,0,5,42*
Cc1cccc(C)c1Nc1nc2ccccc2o1,-4,-3,-1,46*
O=C(O)c1csc(N/N=C/c2ccc(Br)cc2)n1,1,0,4,46*
O=C(Nc1ccccc1-c1nnc(SCc2ccc(Cl)cc2Cl)o1)c1ccccc1,5,0,10*,1
O=C(CSc1ccc(-c2nc3ccccc3[nH]2)cn1)N1CCN(C(=O)c2ccco2)CC1,0,0,1,-13
CN(C)S(=O)(=O)c1ccc(N2CCCC2)c(C(=O)NCC2CCCCC2)c1,-1,0,0,-2
CCOC(=O)c1[nH]c(C)c(C(=O)N(C)Cc2ccccc2)c1C,3,1,1,-3
Cc1ccccc1CN1CCN(S(=O)(=O)c2ccc(F)cc2)CC1,-2,0,1,-5
CC(=O)c1c(C)[nH]c(C(=O)NCc2cccc(Cl)c2)c1C,4,1,2,-13
COC(=O)CN1C(=S)N(c2ccc(OC)cc2)C(=O)/C1=C/c1ccc(OC)cc1,1,-1,11*,19
CCS(=O)(=O)C1=NN2C(=N)/C(=C\c3ccc(SCc4ccco4)o3)C(=O)N=C2S1,-4,-1,11*,29
COc1ccc(-c2noc(-c3ccccc3-c3ccccc3)n2)cc1OC,1,0,11*,31*
O=c1c2nnn(-c3ccc(Cl)cc3)c2ncn1Cc1ccccn1,7,2,2,-3
CCOC(=O)c1c(-c2ccc(C)o2)csc1NC(=O)CSc1nnnn1-c1ccccc1,0,0,8.6*,-1
O=C(c1ccccc1)N1CCC(=O)N1c1ccccc1,2,0,3,-7
Cc1cccc(-n2nc(C)c3c(C(=O)O)cc(-c4cccs4)nc32)c1,-3,-1,1,42*
C/C=C/c1ccc(OCCCCOc2ccccc2C(C)=O)c(OC)c1,10,1,1,36*
CC(C)Nc1nnc(Sc2ccc(Cl)cc2[N+](=O)[O-])s1,26,2,0,-4
COc1cccc(C(=O)Oc2c(CN3CCOCC3)cc(Cl)c3cccnc23)c1,-1,0,-1,-11
CN1CCN(C(=O)C2=C[C@@H](c3csc4ccccc34)C[C@@H](OCc3ccc(CO)cc3)O2)CC1,1,0,0,4
CCC(=O)Nc1ccccc1C(=O)OCC(=O)c1ccccc1,5,1,0,-5
CCCCNc1cc(C)oc(=O)c1C(C)=O,2,0,-1,-2
Cc1cc(=O)oc2cc(Oc3ncccc3[N+](=O)[O-])ccc12,22,1,2,1
SMILES,ABCG2 block,ABCB1 block,RAM network inh,Arbovirus inh
COc1ccc(C)cc1-n1nnnc1SC/C(O)=C(\C#N)c1nc2ccccc2[nH]1,0,0,9.1*,-3
COc1ccc(/C=C/c2cc(=O)c3cc(Cl)ccc3o2)cc1,9,1,10*,-2
Cc1oc2c(cc(NS(=O)(=O)c3ccc4c5c(cccc35)C(=O)N4)c3ccccc32)c1C(=O)OC(C)C,-1,0,9.2*,-12
Clc1ccc(CO/N=C/c2c(-c3ccccc3)nc3n2CCS3)c(Cl)c1,0,0,11*,10
COc1cccc(/C=C/C(=O)Oc2ccc(C(=O)c3ccc(F)cc3)cc2)c1,-1,0,8.7*,0
Cc1noc(C)c1COc1cccc(C(=O)OC(C)C#N)c1 (stereo not drawn),7,2,1,-8
CC(=O)Nc1ccc(S(=O)(=O)Nc2cccn(Cc3ccc(C)cc3)c2=O)cc1,9,0,1,8
Nc1ccc(O)cc1C(=O)OCC(=O)c1ccc(C2CCCCC2)cc1,-3,0,10*,1
COc1ccc(OC)c(NC(=O)COC(=O)/C=C/c2ccccc2Cl)c1,46,1,10*,1
CC1=Nc2ccccc2/C1=C\c1nc(-c2ccccc2)oc1O,2,1,5,-4
